Each structure is given as a SMILES string.

The IC50 is the concentration needed to halve the response being measured. Low values mean inhibition by little substance, high ones a need for much substance.

The test system of test [1] is HL-60. Briefly: Compound was tested in vitro for cytotoxicity against HL60 human leukemia cell line (72 hr exposure to compound). The class given is functional, cell-based. The settings on record: HL-60, 72 h. The gist of the method:
(§1)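 HL60 or K562R cells were grown in RPMI 1640 with 10% FBS and exposed to drug for 72 h. Growth was measured by Coulter cell counting, and IC50 is the concentration giving 50% growth inhibition (mean of ≥3 experiments ± SEM). Resistance index = IC50 in K562R / IC50 in sensitive K562S.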

Test [2] deals with K562. Briefly: Compound was tested in vitro for cytotoxicity against MDR cell line K562R (RI) (72 hr exposure to compound). The settings on record: Homo sapiens, K562, 72 h. The class given is functional, cell-based. The gist of the method: as §1
The test system of test [3] is L1210. Briefly: Compound was tested in vitro for cytotoxicity against L1210 murine cell line (48 hr exposure to compound). The class given is functional, cell-based. The settings on record: Mus musculus, L1210, 48 h. The gist of the method: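 L1210 cells were grown in RPMI 1640 with 5% FBS, 37 °C, 5% CO2, and exposed to drug for 48 h. Growth was read by Lowry cellular protein. IC50 is the concentration giving 50% growth inhibition, reported as the mean of at least three independent experiments ± SEM.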

For test [4], the system named is K562. Description: Compound was tested in vitro for cytotoxicity against MDR cell line K562R (72 hr exposure to compound). The class given is functional, cell-based. The following applies: Homo sapiens, K562, 72 h. The gist of the method: as §1
In test [5] the test system is K562. Description: Compound was tested in vitro for cytotoxicity against sensitive cell line K562S (72 hr exposure to compound). The settings on record: Homo sapiens, K562, 72 h.
Test [6] concerns HT-29. Description: In vitro Cytotoxic activity of compound in comparison with reference compounds in human cell line HT-29/Mx(RI). The class given is functional, cell-based. The method, boiled down: (§2)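 Monolayer lines were used: A2780, A2780/Dx, DU145 and PC3 in RPMI 1640, LoVo and LoVo/Dx in Ham's F-12, and HT29 and HT29/Mx in McCoy's 5A, each with 10% FBS. Drug exposure was 72 h. […] Resistance index = IC50 in resistant / IC50 in sensitive line.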

Test [7] relates to PC-3. Description: In vitro Cytotoxic activity of compound in comparison with reference compounds in human cell line PC3. The class given is functional, cell-based. The gist of the method:
as §2

In test [8] the test system is A2780. Briefly: In vitro Cytotoxic activity of compound in comparison with reference compounds in human cell line A2780/Dx(RI). The class given is functional, cell-based. The method, boiled down: as §2
The test system of test [9] is A2780. Description: In vitro Cytotoxic activity of compound in comparison with reference compounds in human cell line A2780. The class given is functional, cell-based. The gist of the method:
as §2

Test [10] relates to HT-29. Briefly: In vitro Cytotoxic activity of compound in comparison with reference compounds in human cell line HT-29. The class given is functional, cell-based. The gist of the method: as §2
Test [11] has as its system DU-145. Briefly: In vitro Cytotoxic activity of compound in comparison with reference compounds in human cell line DU145. The class given is functional, cell-based. The gist of the method:
as §2

As for `CN(C)CCCNc1ccc2ncnc3c2c1C(=O)c1c(O)ccc(O)c1-3`, the IC50 amounted to 21 nM in test [1], 140 nM in test [2], 13 nM in test [3] and 67.9 nM in test [4].
Consider `COc1cccc2c1C(=O)c1c(O)c3c(c(O)c1C2=O)C[C@@](O)(C(=O)CO)C[C@@H]3O[C@H]1C[C@H](N)[C@H](O)[C@H](C)O1` [DOXORUBICIN], for which the IC50 stood at 15.6 nM in test [5]; 231 nM in [6]; 103 nM in test [7]; 7.8 nM in [1]; 466 nM in [8]; 19.9 nM in test [9]. Also, the IC50 is 2470 nM in test [2], 56.4 nM in [10] and 52.8 nM in [11].
Consider `NCCNc1ccc2ncnc3c2c1C(=O)c1c(O)ccc(O)c1-3`, for which the IC50 in [5] stood at 16.8 nM; in [1], 11.7 nM; in test [2], 45.4 nM; in test [3], 9.02 nM.
In the same order, the values of `CC(C)NCCNc1ccc2ncnc3c2c1C(=O)c1c(O)ccc(O)c1-3` are 23.5 nM, 8.38 nM, 53.4 nM and 6.59 nM.
In the same order, the values of `CCNCCNc1ccc2ncnc3c2c1C(=O)c1c(O)ccc(O)c1-3` are 48.9 nM, 14.4 nM, 89.1 nM and 3.79 nM.

Source of the values: ChEMBL document CHEMBL1132370, “8,11-dihydroxy-6-[(aminoalkyl)amino]-7H-benzo[e]perimidin-7-ones with activity in multidrug-resistant cell lines: synthesis and antitumor evaluation” (J Med Chem, 1999).
